Laboratory results published in ChEMBL document CHEMBL1773032, “Pierreiones A-D, solid tumor selective pyranoisoflavones and other cytotoxic constituents from Antheroporum pierrei” (J Nat Prod, 2011).

Tests used:
[1] = test system: MC-38; assay: Selective toxicity against mouse C38 cells assessed as differential zone units at 68 ug/mL by disk diffusion soft agar colony formation assay relative to mouse L1210 cells; assay type: functional
Summary of the method: (§1)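 Murine Colon 38 and leukemia L1210 cells tested in the disk diffusion soft agar colony formation assay. Differential cytotoxicity expressed as the difference in inhibition zone size between the two lines, in zone units (200 zone units = 6 mm).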

[2] = test system: HCT-116; assay: Cytotoxicity against human HCT116 cells measured per disk after 5 days by hemocytometer counting; assay type: functional, cell-based
Summary of the method: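 HCT-116 cells seeded at 5 × 10^4 cells per T25 flask in RPMI-1640 with 15% FBS, 1% penicillin-streptomycin and 1% glutamine, 37 °C, 5% CO2. Drug added at several concentrations on day 3, then incubated 120 h (5 d). Cells trypsinized, washed and resuspended in HBSS, counted by hemocytometer. Counts normalized to untreated control to give IC50.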

[3] = test system: MC-38; assay: Selective toxicity against mouse C38 cells assessed as differential zone units at 66 ug/mL by disk diffusion soft agar colony formation assay relative to mouse L1210 cells; assay type: functional; summary of the method: as §1
[4] = test system: MC-38; assay: Selective toxicity against mouse C38 cells assessed as differential zone units at 1.9 ug/mL by disk diffusion soft agar colony formation assay relative to mouse L1210 cells; assay type: functional; summary of the method: as §1
[5] = test system: MC-38; assay: Selective toxicity against mouse C38 cells assessed as differential zone units at 0.26 ug/mL by disk diffusion soft agar colony formation assay relative to mouse L1210 cells; assay type: functional; summary of the method: as §1
[6] = test system: MC-38; assay: Selective toxicity against mouse C38 cells assessed as differential zone units at 0.23 ug/mL by disk diffusion soft agar colony formation assay relative to mouse L1210 cells; assay type: functional
Summary of the method: (§2)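 Disk diffusion soft agar colony-formation assay with murine Colon 38 (colon adenocarcinoma) and L1210 (lymphocytic leukemia) cells. The zone of inhibited colony formation around each disk is measured in zone units, where 200 zone units = 6 mm. Selectivity is the solid tumor minus leukemia zone difference.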

[7] = test system: MC-38; assay: Selective toxicity against mouse C38 cells assessed as differential zone units at 0.24 ug/mL by disk diffusion soft agar colony formation assay relative to mouse L1210 cells; assay type: functional; summary of the method: as §2

Row | SMILES | IC50 [2] [µg] | other results
1 | COc1cc(-c2coc3cc4c(c(OC)c3c2=O)C=CC(C)(C)O4)ccc1OC[C@@H](O)C(C)(C)O [PIERREIONE A] | 7.5 | Activity [1]: 300 Zone units
2 | COc1cc(-c2coc3cc4c(cc3c2=O)C=CC(C)(C)O4)ccc1OC[C@@H](O)C(C)(C)O [PIERREIONE B] | 18 | Activity [3]: 300 Zone units
3 | COc1cc(-c2coc3cc4c(c(OC)c3c2=O)C=CC(C)(C)O4)ccc1OCC=C(C)C [PIERREIONE C] | > 46 | –
4 | COc1cc(-c2coc3cc4c(cc3c2=O)C=CC(C)(C)O4)ccc1OCC=C(C)C [PIERREIONE D] | 30 | Activity [4]: 600 Zone units
5 | C=C(C)[C@H]1Cc2c(ccc3c2O[C@@H]2COc4cc(OC)c(OC)cc4[C@]2(O)C3=O)O1 [ROTENOLONE] | 0.055 | Activity [5]: 450 Zone units
6 | C=C(C)[C@H]1Cc2c(ccc3c2O[C@@H]2COc4cc(OC)c(OC)cc4[C@@H]2C3=O)O1 [ROTENONE] | 0.045 | Activity [6]: 500 Zone units
7 | COc1cc2c(cc1OC)[C@]1(O)C(=O)c3ccc4c(c3O[C@@H]1CO2)C=CC(C)(C)O4 [TEPHROSIN] | 0.04 | Activity [7]: 550 Zone units
